Here are results for one compound from ChEMBL document CHEMBL4477209, “Indole-2-carboxamide-based MmpL3 Inhibitors Show Exceptional Antitubercular Activity in an Animal Model of Tuberculosis Infection” (J Med Chem, 2016).

Structures are written as SMILES. Values after ≈ are worked out from the molar mass of the structure shown. Active and inactive are the calls of the source. The rule behind the calls is not given here.

Series [1] relates to Mycobacterium tuberculosis H37Rv. The experiment in a line: Inhibition of MmpL3 in clinical isolates of drug sensitive Mycobacterium tuberculosis H37Rv after 7 to 14 days by alamar blue assay. Background: Alamar Blue is a resazurin reagent that responds to reducing activity.
In another series the test system is Vero. The experiment in a line: Cytotoxicity against african green monkey Vero cells. The class given is cell-based. The note with it: Chlorocebus sabaeus.
Series [2] can be described thus: Stability in rat hepatocytes assessed as compound remaining at 1 uM after 2 hrs. The note with it: read-out: Stability. The class given is ADME, cell-based, Hepatocyte. In a few lines: (§1)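 Hepatocytes from human, mouse, rat or dog incubated with 1 μM starting concentration for 2 h; percent of parent compound remaining.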
Series [3] is described as follows: Stability in dog hepatocytes assessed as compound remaining at 1 uM after 2 hrs. It is filed as ADME, cell-based, Canis lupus familiaris, Hepatocyte. The note with it: read-out: Stability. The gist of the method: as §1
The target of the next series is Cytochrome P450 2C9 (Homo sapiens, UniProt P11712). Kind of series: Inhibition of CYP2C9 (unknown origin). The class given is ADME.
Chain of Cytochrome P450 2C9 (P11712 whole entry): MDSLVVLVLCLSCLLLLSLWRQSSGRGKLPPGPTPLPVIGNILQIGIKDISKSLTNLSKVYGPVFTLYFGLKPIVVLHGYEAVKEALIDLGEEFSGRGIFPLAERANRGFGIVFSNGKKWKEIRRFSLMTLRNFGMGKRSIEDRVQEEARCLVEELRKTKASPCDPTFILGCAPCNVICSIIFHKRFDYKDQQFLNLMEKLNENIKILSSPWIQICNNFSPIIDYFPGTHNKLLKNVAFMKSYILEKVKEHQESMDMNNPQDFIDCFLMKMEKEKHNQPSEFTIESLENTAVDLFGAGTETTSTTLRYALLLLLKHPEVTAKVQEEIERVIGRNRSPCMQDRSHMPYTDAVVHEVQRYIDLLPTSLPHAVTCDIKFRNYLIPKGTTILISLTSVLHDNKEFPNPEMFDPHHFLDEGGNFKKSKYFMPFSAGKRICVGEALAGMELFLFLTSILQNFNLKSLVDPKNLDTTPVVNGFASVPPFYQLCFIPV
Series [4] is described as follows: Permeability across apical to basolateral side in human Caco2 cells. The class given is ADME, cell-based. The note with it: Caco-2, read-out: permeability. On the technique in general: Caco-2 monolayers are a common model of the intestinal barrier.
Series [5] is described as follows: Permeability across basolateral to apical side in human Caco2 cells. The class given is ADME, cell-based. The settings on record: Caco-2, read-out: permeability.
Series [6] has as its target T1, Nuclear receptor subfamily 1 group I member 2 (Homo sapiens, UniProt O75469).
T1 sequence (O75469 whole entry): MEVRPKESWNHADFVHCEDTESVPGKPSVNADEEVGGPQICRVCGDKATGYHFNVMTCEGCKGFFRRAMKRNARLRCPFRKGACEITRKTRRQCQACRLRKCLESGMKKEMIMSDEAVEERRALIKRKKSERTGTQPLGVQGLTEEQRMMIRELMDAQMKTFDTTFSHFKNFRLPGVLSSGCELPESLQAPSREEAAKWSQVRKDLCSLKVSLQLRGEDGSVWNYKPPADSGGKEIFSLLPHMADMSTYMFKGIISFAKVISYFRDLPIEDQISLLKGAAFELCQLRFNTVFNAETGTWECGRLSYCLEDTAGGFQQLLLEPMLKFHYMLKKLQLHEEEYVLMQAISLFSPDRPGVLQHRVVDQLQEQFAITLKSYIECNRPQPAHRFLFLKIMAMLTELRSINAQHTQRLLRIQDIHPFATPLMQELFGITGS
Kind of series: Transactivation of PXR (unknown origin) assessed as upregulation of CYP3A4 at 0.1 to 1 microg/ml. The class given is ADME. In a few lines: (§2)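 Nuclear receptor reporter-gene induction assay, with reporters coupled to PXR, CAR or AhR. Compound was tested at 0.1–1, 3 and 8 μg/mL. Positive controls were rifampin for PXR, CITCO for CAR and 3-methylcholanthrene for AhR.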

In series [7] the target is T2, Aryl hydrocarbon receptor (Homo sapiens, UniProt P35869).
T2 sequence (P35869 whole entry): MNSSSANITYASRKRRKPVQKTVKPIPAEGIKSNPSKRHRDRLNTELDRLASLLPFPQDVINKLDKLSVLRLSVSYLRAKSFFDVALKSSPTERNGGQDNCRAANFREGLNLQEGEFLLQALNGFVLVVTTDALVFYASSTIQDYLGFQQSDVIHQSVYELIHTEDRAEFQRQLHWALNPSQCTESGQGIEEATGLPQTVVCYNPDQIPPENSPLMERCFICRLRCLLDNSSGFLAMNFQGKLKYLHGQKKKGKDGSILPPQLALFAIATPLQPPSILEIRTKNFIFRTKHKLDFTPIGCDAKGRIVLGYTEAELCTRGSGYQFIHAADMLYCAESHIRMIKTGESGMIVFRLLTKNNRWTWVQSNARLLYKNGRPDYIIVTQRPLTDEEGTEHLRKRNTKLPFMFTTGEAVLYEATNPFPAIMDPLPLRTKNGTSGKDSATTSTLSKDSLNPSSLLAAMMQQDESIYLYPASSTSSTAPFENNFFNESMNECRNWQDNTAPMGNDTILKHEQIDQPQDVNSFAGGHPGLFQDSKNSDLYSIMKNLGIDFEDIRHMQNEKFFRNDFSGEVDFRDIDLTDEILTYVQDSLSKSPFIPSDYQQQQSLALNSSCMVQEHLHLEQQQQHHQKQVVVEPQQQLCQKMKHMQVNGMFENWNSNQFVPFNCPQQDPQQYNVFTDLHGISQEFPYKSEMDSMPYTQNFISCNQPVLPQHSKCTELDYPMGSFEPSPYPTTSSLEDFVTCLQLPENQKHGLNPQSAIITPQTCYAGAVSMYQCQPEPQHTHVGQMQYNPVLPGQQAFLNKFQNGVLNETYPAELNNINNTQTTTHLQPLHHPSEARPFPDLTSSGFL
Kind of series: Transactivation of AhR (unknown origin) assessed as upregulation of CYP1A2 at 3 to 8 microg/ml. It is filed as ADME. In a few lines: as §2

A short description of series [8]: Mutagenicity in Salmonella typhimurium TA98 assessed as increase in ratio of revertant colonies at 500 microg/plate in presence of S9 liver fraction relative to control. The settings on record: salmonella enterica subsp. enterica serovar typhimurium. The class given is toxicity, subcellular. In a few lines: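 Bacterial reverse mutation test in S. typhimurium TA98 with S9 liver fraction, at 500 and 5000 μg/plate. Revertant colony count expressed as a ratio to the DMSO solvent control; 2-aminoanthracene as positive control.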

Series [9] has as its system Mycobacterium tuberculosis. Kind of series: Antimycobacterial activity against Mycobacterium tuberculosis H37Rv infected in BALB/c mouse model assessed as reduction in CFU counts in lung at 100 mg/kg administered daily via oral gavage for 5 days per week measured after 28 days post dosage relative to control. It is filed as functional. The gist of the method: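 Female BALB/c mice, 4-6 weeks old, aerosol-infected with H37Rv (about 10^3 CFU); five mice taken on day 1 for lung implantation CFU. From day 1, 12.5, 25, 50 or 100 mg/kg in 0.5% carboxymethylcellulose by daily oral gavage, 5 days/week. Ethambutol 100 mg/kg as positive control, untreated infected mice as negative, 5 mice per group. Lung homogenates plated on 7H11 selective agar on days 14 and 28.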

In series [10] the test system is Mycobacterium tuberculosis. Kind of series: Antimycobacterial activity against Mycobacterium tuberculosis H37Rv infected in BALB/c mouse model assessed as protection against mouse mortality at 12.5 to 100 mg/kg administered daily via oral gavage for 5 days per week measured after 14 to 28 days post dosage. It is filed as functional, organism-based.
Series [11] concerns Mycobacterium tuberculosis. Kind of series: Antimycobacterial activity against Mycobacterium tuberculosis H37Rv infected in BALB/c mouse model assessed as bacterial growth inhibition in lungs at 100 mg/kg administered daily via oral gavage for 5 days per week measured after 28 days post dosage co-treated with 10 mg/kg of rifampin by Bliss synergy model based analysis. The class given is functional, organism-based. In a few lines: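 Female BALB/c mice, 4-6 weeks old, aerosol-infected with H37Rv, day 1 implantation 3.4-log CFU per lung. Treatment from day 14: 100 mg/kg plus rifampin 10 mg/kg by oral gavage, doses at least 1 h apart, daily 5 days/week. Single-drug arms and untreated infected controls included, four mice per group. Lung CFU counted at day 28 of treatment on 7H11 selective agar.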

Series [12] in a line: Oral bioavailability in BALB/c mouse at 100 mg/kg administered for 30 to 120 mins followed by Mycobacterium tuberculosis H37Rv addition to compound treated serum incubated for 7 days by alamar blue reagent based serum inhibition titration assay. The class given is ADME, organism-based. The note with it: in vivo. The gist of the method:
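Six-week-old female BALB/c mice (20 g) given one oral dose as suspension in 0.5% CMC in water; isoniazid 10 mg/kg as positive control, vehicle as negative. Serum collected at 30, 60 and 120 min, pooled from three mice per time point, 2-fold serially diluted. 10^4 CFU H37Rv added per well, 7 days at 37 °C. alamarBlue added for 16−18 h, fluorescence read at Ex544/Em590 and plotted against serum titration.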

In series [1], `C[C@@H]1[C@H]2C[C@@H](C[C@H]1NC(=O)c1cc3c(F)cc(F)cc3[nH]1)C2(C)C` returned an MIC90 of 0.012 µM (≈ 3.99 ng/mL). Further, the concentration for half-maximal inhibition (IC50) (commonly the concentration that inhibits the measured activity by half) in the series on Vero is at least 192 µM. The remaining at 2 h, 1 µM in series [2] amounted to 0.7%; in series [3] it was 18%. At Cytochrome P450 2C9, the “inhibition (INH)” value is recorded as -5.2%. Also, the Papp A→B in series [4] came out at 0.19 ×10⁻⁶ cm/s. Also, the Papp B→A in series [5] stood at 0.25 ×10⁻⁶ cm/s. For the same compound, the Activity result in series [6] is “Not Active”; in [7], “Active”; in series [9], 2.12 log10CFU. Besides, the “fold change (FC)” value in series [8] is 2.5. The result in series [10] and in series [11] was Active. Besides, the Drug uptake result in series [12] is “Active”.
